Assay results collected from several papers.
Protocols differ between the studies behind these lines.

SMILES	organism	assay	system	setting	endpoint	value
COc1cc(NC(=O)c2ccc(C(F)(F)F)cc2C(F)(F)F)ccc1S(N)(=O)=O	Trypanosoma brucei	parasite growth, MTS	–	–	IC50	> 100 µM
Cc1cc(C)c(C#N)c(SCc2ccccc2)n1	Trypanosoma brucei	parasite growth, resazurin	RHODESIENSE	–	EC50	> 64 µM
COc1ccc2c(c1)c(=O)c(C(=O)NN)cn2Cc1ccccc1	Trypanosoma brucei	parasite growth, resazurin	–	72 h	EC50	> 4 µM
COc1ccc(C(=O)CSc2[nH]c(=O)cc(C(F)(F)F)c2C#N)cc1	Trypanosoma brucei	parasite growth, resazurin	–	–	EC50	30.8 µM
Cl.O=C(O)CNC(=O)c1ccc(NC(=O)c2cc(Br)c(Br)[nH]2)c(N2CCNCC2)c1	Enterococcus faecium	microbial growth, broth dilution	ATCC35667	–	MIC	> 32 µg/mL
Cc1ccc(Cn2cc(C(=O)NN)c(=O)c3cc(Oc4ccccc4)ccc32)cc1	Trypanosoma brucei	parasite growth, resazurin	–	72 h	EC50	0.46 µM
Cc1cc(C)c(C#N)c(SCC(=O)c2ccc(F)cc2)n1	Trypanosoma brucei	parasite growth, resazurin	–	–	EC50	42.6 µM
Cl.N[C@H]1CCN(c2cc(C(=O)NCC(=O)O)ccc2NC(=O)c2cc(Br)c(Br)[nH]2)C1	Enterococcus faecium	microbial growth, broth dilution	ATCC35667	–	MIC	> 32 µg/mL
Cc1ccc(Cn2cc(C(=O)N/N=C/c3ccc([N+](=O)[O-])o3)c(=O)c3cc([N+](=O)[O-])ccc32)cc1	Trypanosoma brucei	parasite growth, resazurin	–	72 h	EC50	> 4 µM
CC(C)(C)OC(=O)N[C@@H]1CCN(c2cc(C(=O)NCC(=O)O)ccc2NC(=O)c2cc(Br)c(Br)[nH]2)C1	Enterococcus faecium	microbial growth, broth dilution	ATCC35667	–	MIC	> 32 µg/mL
Cc1cc(C)c(C(N)=O)c(SCC(=O)c2ccc(Cl)cc2Cl)n1	Trypanosoma brucei	parasite growth, resazurin	–	–	EC50	> 64 µM
Cc1ccc(Cn2cc(C(=O)N/N=C/c3ccc([N+](=O)[O-])s3)c(=O)c3cc(Cl)c(Cl)cc32)cc1	Trypanosoma brucei	parasite growth, resazurin	–	72 h	EC50	> 4 µM
Cc1cc(C)c(C#N)c(SCC(=O)c2ccc(Cl)cc2)n1	Trypanosoma brucei	parasite growth, resazurin	RHODESIENSE	–	EC50	30.2 µM
Cc1[nH]c(C(=O)Nc2ccc(C(=O)NCC(=O)O)cc2N2CC[C@H](NC(=O)OC(C)(C)C)C2)c(Cl)c1Cl	Enterococcus faecium	microbial growth, broth dilution	ATCC35667	–	MIC	> 32 µg/mL
N=C(N)c1ccc(OCCCCCOc2ccc(C(=N)N)cc2)cc1	Trypanosoma brucei	parasite growth, SYBR Green	–	–	EC50	0.016 µM
Cc1ccc(Cn2cc(C(=O)N/N=C/c3ccc([N+](=O)[O-])o3)c(=O)c3cc(Cl)c(Cl)cc32)cc1	Trypanosoma brucei	parasite growth, resazurin	–	72 h	EC50	1.02 µM
